# Results published in ChEMBL document CHEMBL1649503, “Alkoxyalkyl esters of 9-(s)-(3-hydroxy-2-phosphonomethoxypropyl) adenine are potent and selective inhibitors of hepatitis B virus (HBV) replication in vitro and in HBV transgenic mice in vivo” (Antimicrob Agents Chemother, 2009).
# Legend:
# [1] = Selectivity index, ratio of CC50 for human HepG2(2.2.15) cells to EC50 for HBV infected in human HepG2(2.2.15) cells
# In short: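 Ratio from two 2.2.15 readouts after nine daily doses in RPMI/2% FBS. Extracellular HBV DNA was measured by quantitative blot hybridization and cytotoxicity by neutral red uptake (three cultures per concentration), both 24 h after the final dose.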
# Hepatitis B virus [2] = experiment: Antiviral activity against HBV harboring RNA polymerase N236T mutant gene infected in human HuH7 cells assessed as decrease in viral transient transfection […]; format: functional, organism-based; conditions: Huh-7
# In short: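 Lamivudine- and adefovir-resistant HBV mutants introduced into Huh7 cells by transient transfection. Compounds were tested in a 5-day assay.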
# HepG2 [3] = experiment: Drug metabolism in human HepG2 cells assessed as HPMPA uptake at 10 uM after 24 hrs; format: ADME, cell-based; conditions: hepg2, 24 h
# In short: (§1)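 Nearly confluent HepG2 flasks got 14C-labeled drug (final 10 µM, 50 mCi/mmol) for 24 h. Cells were washed with cold PBS, lysed in water by two freeze-thaw cycles and sonication, then extracted with cold TCA (8% final) and centrifuged at 4°C. Supernatant was counted and analyzed by SAX ion-exchange HPLC, with metabolites assigned by retention versus reference standards.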
# HepG2 [4] = experiment: Drug metabolism in human HepG2 cells assessed as HPMPA uptake at 10 uM after 48 hrs; format: ADME, cell-based; conditions: hepg2, 48 h
# HepG2 [5] = experiment: Drug metabolism in human HepG2 cells assessed as HPMPAp uptake at 10 uM after 48 hrs; format: ADME, cell-based; conditions: hepg2, 48 h
# HepG2 [6] = experiment: Drug metabolism in human HepG2 cells assessed as HPMPApp uptake at 10 uM after 24 hrs; format: ADME, cell-based; conditions: hepg2, 24 h; in short: as §1
# HepG2 [7] = experiment: Drug metabolism in human HepG2 cells assessed as HPMPApp uptake at 10 uM after 48 hrs; format: ADME, cell-based; conditions: hepg2, 48 h
# [8] = Tmax in Swiss-Webster mouse plasma at 10 mg/kg, po after 24 hrs; format: ADME, organism-based; set-up: dose 10 mg/kg, route oral
# In short: (§2)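 Female Swiss-Webster mice (about 25 g) got one 10 mg/kg dose of the 8-14C-labeled ester (50 mCi/mmol) in 0.7% saline, by oral gavage or intraperitoneal injection. Blood was taken at 1, 3, 6, 12 and 24 h. Liver, spleen, kidney, lung, heart and brain were excised, washed and weighed. Drug plus metabolites were measured by liquid scintillation as µM plasma equivalents or nmol/g tissue. Each time point is the mean of three replicates.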
# [9] = Tmax in Swiss-Webster mouse liver at 10 mg/kg, po after 24 hrs; format: ADME, organism-based; set-up: dose 10 mg/kg, route oral
# In short: (§3)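 Female Swiss-Webster mice (about 25 g) each got a single 10 mg/kg dose of the 14C-labeled (8-14C) ester (50 mCi/mmol) in 0.7% saline, by oral gavage or ip injection. Blood was taken at 1, 3, 6, 12 and 24 h, and liver, spleen, kidney, lung, heart and brain were excised, washed and weighed. Radioactivity was measured by scintillation counting as µM plasma equivalents or nmol/g tissue, mean of three per time point.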
# [10] = Tmax in Swiss-Webster mouse kidney at 10 mg/kg, po after 24 hrs; format: ADME, organism-based; set-up: dose 10 mg/kg, route oral; in short: as §3
# [11] = Tmax in Swiss-Webster mouse lung at 10 mg/kg, po after 24 hrs; format: ADME, organism-based; set-up: dose 10 mg/kg, route oral; in short: as §2
# [12] = Tmax in Swiss-Webster mouse heart at 10 mg/kg, po after 24 hrs; format: ADME, organism-based; set-up: dose 10 mg/kg, route oral; in short: as §3
# [13] = Tmax in Swiss-Webster mouse brain at 10 mg/kg, po after 24 hrs; format: ADME, organism-based; set-up: dose 10 mg/kg, route oral; in short: as §3
# Liver [14] = experiment: Cmax in Swiss-Webster mouse liver assessed per gram of tissue at 10 mg/kg, po after 24 hrs; format: ADME, organism-based; set-up: dose 10 mg/kg, route oral; conditions: in vivo; in short: as §3
# Kidney [15] = experiment: Cmax in Swiss-Webster mouse kidney assessed per gram of tissue at 10 mg/kg, po after 24 hrs; format: ADME, organism-based; set-up: dose 10 mg/kg, route oral; conditions: in vivo; in short: as §3
# Lung [16] = experiment: Cmax in Swiss-Webster mouse lung assessed per gram of tissue at 10 mg/kg, po after 24 hrs; format: ADME, organism-based; set-up: dose 10 mg/kg, route oral; conditions: in vivo; in short: as §3
# Heart [17] = experiment: Cmax in Swiss-Webster mouse heart assessed per gram of tissue at 10 mg/kg, po after 24 hrs; format: ADME, organism-based; set-up: dose 10 mg/kg, route oral; conditions: in vivo; in short: as §3
# Liver [18] = experiment: AUC in Swiss-Webster mouse liver assessed per gram of tissue at 10 mg/kg, po after 24 hrs; format: ADME, organism-based; set-up: time < 24 hr, dose 10 mg/kg, route oral; conditions: in vivo; in short: as §3
# Kidney [19] = experiment: AUC in Swiss-Webster mouse kidney assessed per gram of tissue at 10 mg/kg, po after 24 hrs; format: ADME, organism-based; set-up: time < 24 hr, dose 10 mg/kg, route oral; conditions: in vivo; in short: as §3
# Lung [20] = experiment: AUC in Swiss-Webster mouse lung assessed per gram of tissue at 10 mg/kg, po after 24 hrs; format: ADME, organism-based; set-up: time < 24 hr, dose 10 mg/kg, route oral; conditions: in vivo; in short: as §3
# Heart [21] = experiment: AUC in Swiss-Webster mouse heart assessed per gram of tissue at 10 mg/kg, po after 24 hrs; format: ADME, organism-based; set-up: time < 24 hr, dose 10 mg/kg, route oral; conditions: in vivo; in short: as §3
# Brain = experiment: AUC in Swiss-Webster mouse brain assessed per gram of tissue at 10 mg/kg, po after 24 hrs; format: ADME, organism-based; set-up: time < 24 hr, dose 10 mg/kg, route oral; conditions: in vivo; in short: as §3
# [22] = Tmax in Swiss-Webster mouse plasma at 10 mg/kg, ip after 24 hrs; format: ADME, organism-based; set-up: dose 10 mg/kg, route intraperitoneal; in short: as §2
# [23] = Tmax in Swiss-Webster mouse spleen at 10 mg/kg, ip after 24 hrs; format: ADME, organism-based; set-up: dose 10 mg/kg, route intraperitoneal; in short: as §2
# [24] = Tmax in Swiss-Webster mouse heart at 10 mg/kg, ip after 24 hrs; format: ADME, organism-based; set-up: dose 10 mg/kg, route intraperitoneal; in short: as §3
# [25] = Tmax in Swiss-Webster mouse brain at 10 mg/kg, ip after 24 hrs; format: ADME, organism-based; set-up: dose 10 mg/kg, route intraperitoneal; in short: as §3
# [26] = Cmax in Swiss-Webster mouse plasma assessed per gram of tissue at 10 mg/kg, ip after 24 hrs; format: ADME, organism-based; set-up: dose 10 mg/kg, route intraperitoneal; in short: as §3
# Kidney [27] = experiment: Cmax in Swiss-Webster mouse kidney assessed per gram of tissue at 10 mg/kg, ip after 24 hrs; format: ADME, organism-based; set-up: dose 10 mg/kg, route intraperitoneal; conditions: in vivo; in short: as §3
# Kidney [28] = experiment: AUC in Swiss-Webster mouse kidney assessed per gram of tissue at 10 mg/kg, ip after 24 hrs; format: ADME, organism-based; set-up: time < 24 hr, dose 10 mg/kg, route intraperitoneal; conditions: in vivo; in short: as §3
# Spleen = experiment: AUC in Swiss-Webster mouse spleen assessed per gram of tissue at 10 mg/kg, ip after 24 hrs; format: ADME, organism-based; set-up: time < 24 hr, dose 10 mg/kg, route intraperitoneal; conditions: in vivo; in short: as §3
# Heart [29] = experiment: AUC in Swiss-Webster mouse heart assessed per gram of tissue at 10 mg/kg, ip after 24 hrs; format: ADME, organism-based; set-up: time < 24 hr, dose 10 mg/kg, route intraperitoneal; conditions: in vivo; in short: as §3
# [30] = Oral bioavailability in Swiss-Webster mouse at 10 mg/kg after 24 hrs; format: ADME, organism-based; conditions: in vivo
# In short: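 Same single 10 mg/kg 14C-labeled dose (50 mCi/mmol, 0.7% saline) given to female Swiss-Webster mice orally or ip. Plasma sampled 1–24 h and counted by liquid scintillation. Relative oral bioavailability came from AUCs of drug plus metabolites, computed as printed: […].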
# Mus musculus = experiment: Toxicity in transgenic mouse at 30 to 100 mg/kg, po assessed as morbidity after 7 days; format: organism-based; set-up: dose 30-100 mg/kg, route oral; conditions: in vivo, 168 h
# Hepatitis B virus [31] = experiment: Antiviral activity against HBV harboring RNA polymerase L180M mutant gene infected in human HuH7 cells assessed as decrease in viral transient transfection after 5 days; conditions: Huh-7, 5 days
# Hepatitis B virus [32] = experiment: Antiviral activity against HBV harboring RNA polymerase M204V mutant gene infected in human HuH7 cells assessed as decrease in viral transient transfection after 5 days; conditions: Huh-7, 5 days
compound,measurement,setting,value
CCCCCCCCCCCCCCCCOCCCOP(=O)(O)CO[C@H](CO)Cn1cnc2c(N)ncnc21,Selectivity Index,[1],>483
same,EC50,Hepatitis B virus [2],> 100 µM
same,EC90,Hepatitis B virus [2],> 100 µM
same,Drug uptake,HepG2 [3],1007 pmol
same,Drug uptake,HepG2 [4],393 pmol
same,Drug uptake,HepG2 [5],344 pmol
same,Drug uptake,HepG2 [6],888 pmol
same,Drug uptake,HepG2 [7],444 pmol
same,Tmax,[8],1 h
same,Tmax,[9],3 h
same,Tmax,[10],3 h
same,Tmax,[11],3 h
same,Tmax,[12],1 h
same,Tmax,[13],3 h
same,Cmax,Liver [14],21.1 nmol/g
same,Cmax,Kidney [15],5.07 nmol/g
same,Cmax,Lung [16],2.89 nmol/g
same,Cmax,Heart [17],0.2 nmol/g
same,AUC,Liver [18],222.2 nmol·h/g
same,AUC,Kidney [19],68.8 nmol·h/g
same,AUC,Lung [20],12.8 nmol·h/g
same,AUC,Heart [21],2.69 nmol·h/g
same,AUC,Brain,0.68 nmol·h/g
same,Tmax,[22],3 h
same,Tmax,[23],1 h
same,Tmax,[24],1 h
same,Tmax,[25],1 h
same,Cmax,[26],2230 nM
same,Cmax,Kidney [27],22.9 nmol/g
same,AUC,Kidney [28],195.7 nmol·h/g
same,AUC,Spleen,16.3 nmol·h/g
same,AUC,Heart [29],3.8 nmol·h/g
same,bioavailability,[30],64%
same,Activity,Mus musculus,Toxic
same,EC50,Hepatitis B virus [31],1 µM
same,EC90,Hepatitis B virus [31],3.5 µM
same,EC50,Hepatitis B virus [32],0.9 µM
same,EC90,Hepatitis B virus [32],3.2 µM
